This is one part of the list. Active and inactive are the calls of the source.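 How the source made its calls: active means inhibition of pump activity above 50%; inactive means the rest.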

This test deals with ATP-dependent translocase ABCB1 (Homo sapiens) (UniProt P08183). Nature of the test: blockers of ABCB1-mediated dye efflux – cell-based, single point, ABCG2 counter-screen, confirmation (AID 1451).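 Further: 0% = DMSO and 100% = nicardipine full pump inhibition.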 The following applies: CCRF-Adr cells, JC-1 efflux, flow cytometry; at 6.6 µM; hits give high values. An outline of the steps:
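Material – ABCB1-expressing CCRF-Adr cells · Quantity – 3 million cells per mL final in well · Reagent – JC-1 substrate · Dosing – single test-compound dose, 6.6 µM final · Schedule – 10 min exposure, 25 °C · Technique – flow cytometry, 530 nm emission · Benchmarks – nicardipine as high control, DMSO as low control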
A general note: A counterscreen serves to expose hits that act by an unwanted route or on another target.

Chain of ATP-dependent translocase ABCB1 (Homo sapiens) (P08183 whole entry, looked up): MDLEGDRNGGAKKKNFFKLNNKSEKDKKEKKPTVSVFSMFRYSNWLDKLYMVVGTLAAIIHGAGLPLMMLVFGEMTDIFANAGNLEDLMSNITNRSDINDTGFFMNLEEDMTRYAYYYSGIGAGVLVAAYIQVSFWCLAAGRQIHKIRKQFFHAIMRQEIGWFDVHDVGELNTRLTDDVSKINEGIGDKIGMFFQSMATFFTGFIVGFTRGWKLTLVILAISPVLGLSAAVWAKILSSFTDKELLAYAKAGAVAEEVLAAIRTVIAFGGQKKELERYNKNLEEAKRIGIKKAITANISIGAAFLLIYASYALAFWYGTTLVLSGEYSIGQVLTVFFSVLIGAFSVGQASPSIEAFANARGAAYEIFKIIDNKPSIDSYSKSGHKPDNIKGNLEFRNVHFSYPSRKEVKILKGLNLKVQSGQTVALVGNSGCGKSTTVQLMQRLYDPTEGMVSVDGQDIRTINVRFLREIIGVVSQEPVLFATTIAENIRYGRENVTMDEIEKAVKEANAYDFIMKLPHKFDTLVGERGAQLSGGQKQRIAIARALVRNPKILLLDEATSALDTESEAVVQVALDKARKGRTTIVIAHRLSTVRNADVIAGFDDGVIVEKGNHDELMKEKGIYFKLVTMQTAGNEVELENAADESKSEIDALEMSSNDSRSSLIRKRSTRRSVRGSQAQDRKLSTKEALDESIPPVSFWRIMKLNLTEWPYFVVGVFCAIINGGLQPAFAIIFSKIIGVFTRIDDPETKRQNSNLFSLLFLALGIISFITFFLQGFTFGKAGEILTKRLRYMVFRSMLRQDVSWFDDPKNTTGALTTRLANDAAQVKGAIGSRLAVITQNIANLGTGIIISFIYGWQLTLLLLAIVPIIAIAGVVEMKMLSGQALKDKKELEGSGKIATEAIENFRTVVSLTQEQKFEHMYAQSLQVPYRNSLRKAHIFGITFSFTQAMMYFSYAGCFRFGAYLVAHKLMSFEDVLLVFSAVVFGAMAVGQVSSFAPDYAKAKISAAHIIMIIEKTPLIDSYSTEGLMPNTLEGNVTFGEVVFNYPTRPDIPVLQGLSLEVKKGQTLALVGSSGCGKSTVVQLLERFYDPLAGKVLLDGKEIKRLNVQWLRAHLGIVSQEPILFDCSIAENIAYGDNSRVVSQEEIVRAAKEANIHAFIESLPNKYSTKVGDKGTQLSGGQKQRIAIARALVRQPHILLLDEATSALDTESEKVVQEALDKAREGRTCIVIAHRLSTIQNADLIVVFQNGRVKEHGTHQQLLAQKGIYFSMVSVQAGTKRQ

Regarding `COC(=O)COc1cc(C)cc2oc(=O)c3c(c12)CCCC3`, the inhibition is 1.84% (inactive).

In general, inhibition refers to the relative decrease from the control value, in per cent.

These data come from PubChem BioAssay AID1451 (NMMLSC, 2008).
